# Assays:
# [1] = AUC (0 to 24 hrs) in CD-1 mouse at 300 mg/kg, po; assay type: ADME, organism-based; parameters: time < 24 hr, dose 300 mg/kg, route oral; details: plasma
# In short: (§1)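 Male CD-1 mice received single daily oral gavage doses of 30, 100 or 300 mg/kg for 2 weeks. Plasma drug levels were determined on Day 13, and exposure was expressed as AUC(0–24 h).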
# [2] = system: Mus musculus; test: Toxicity in CD-1 mouse assessed as article related testes up to 300 mg/kg, po; assay type: organism-based, Testis; parameters: dose 300 mg/kg, route oral; details: in vivo
# [3] = system: Mus musculus; test: Toxicity in CD-1 mouse assessed as eyes (corneal degeneration, inflammation) up to 300 mg/kg, po; assay type: organism-based, Cornea; parameters: dose 300 mg/kg, route oral; details: in vivo
# [4] = system: Mus musculus; test: Toxicity in CD-1 mouse assessed as eyelid atrophy of sebaceous gland up to 300 mg/kg, po; assay type: organism-based; parameters: dose 300 mg/kg, route oral; details: in vivo
# [5] = system: Mus musculus; test: Toxicity in CD-1 mouse assessed as skin atrophy of sebaceous gland up to 300 mg/kg, po; assay type: organism-based; parameters: dose 300 mg/kg, route oral; details: in vivo
# [6] = system: Mus musculus; test: Toxicity in CD-1 mouse assessed as atrophy of the harderian and meibomian glands up to 300 mg/kg, po; assay type: organism-based; parameters: dose 300 mg/kg, route oral; details: in vivo
# [7] = system: Mus musculus; test: Toxicity in CD-1 mouse assessed as lacrimation up to 300 mg/kg, po; assay type: organism-based; parameters: dose 300 mg/kg, route oral; details: in vivo
# [8] = system: Mus musculus; test: Toxicity in CD-1 mouse assessed as ocular opacity up to 300 mg/kg, po; assay type: organism-based, Eye; parameters: dose 300 mg/kg, route oral; details: in vivo
# [9] = system: Mus musculus; test: Toxicity in CD-1 mouse assessed as swelling of the lips up to 300 mg/kg, po; assay type: organism-based; parameters: dose 300 mg/kg, route oral; details: in vivo
# [10] = system: Mus musculus; test: Toxicity in CD-1 mouse assessed as alopecia up to 300 mg/kg, po; assay type: organism-based; parameters: dose 300 mg/kg, route oral; details: in vivo
# [11] = system: Mus musculus; test: Toxicity in CD-1 mouse assessed as peri-orbital swelling up to 300 mg/kg, po; assay type: organism-based; parameters: dose 300 mg/kg, route oral; details: in vivo
# [12] = system: Mus musculus; test: Toxicity in mouse assessed as abnormalities in eyes at 30 mg/kg; assay type: organism-based; parameters: dose 30 mg/kg; details: in vivo
# [13] = Plasma concentration in AKR/J mouse at 30 mg/kg measured after 4 hrs; assay type: ADME, organism-based; parameters: dose 30 mg/kg
# In short: (§2)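 Male AKR/J mice, 7 weeks old (n = 10/group) and fed a 10% kcal low-fat diet, were given oral doses of 1, 3, 10 or 30 mg/kg. Plasma was collected 4 h after dosing, and drug concentration in that plasma was measured.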
# [14] = system: Mus musculus; test: Toxicity in mouse assessed as abnormalities in skin at 30 mg/kg; assay type: organism-based; parameters: dose 30 mg/kg; details: in vivo
# [15] = Drug level in liver in rat at 10 mg/kg measured after 6 hrs; assay type: ADME, organism-based; parameters: dose 10 mg/kg; details: read-out: Drug uptake
# In short: (§3)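 Rats were given a single 10 mg/kg dose. Plasma exposure (AUC, Cmax) was determined, and drug concentrations in plasma, brain and liver were measured at 6 h post-dose. The liver/plasma ratio was taken from the 6 h levels.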
# [16] = Ratio of drug level in liver to plasma of rat at 10 mg/kg measured after 6 hrs; assay type: ADME, organism-based; parameters: dose 10 mg/kg; in short: as §3
# [17] = Cmax in rat at 10 mg/kg; assay type: ADME, organism-based; parameters: dose 10 mg/kg; details: in vivo; in short: as §3
# [18] = Plasma concentration in rat at 10 mg/kg measured after 6 hrs; assay type: ADME, organism-based; parameters: dose 10 mg/kg; in short: as §3
# [19] = biological target: T1, Acyl-CoA desaturase 1 (Rattus norvegicus, UniProt P07308); test: Inhibition of rat SCD1 by rat microsomal assay
# T1 sequence (P07308 whole entry): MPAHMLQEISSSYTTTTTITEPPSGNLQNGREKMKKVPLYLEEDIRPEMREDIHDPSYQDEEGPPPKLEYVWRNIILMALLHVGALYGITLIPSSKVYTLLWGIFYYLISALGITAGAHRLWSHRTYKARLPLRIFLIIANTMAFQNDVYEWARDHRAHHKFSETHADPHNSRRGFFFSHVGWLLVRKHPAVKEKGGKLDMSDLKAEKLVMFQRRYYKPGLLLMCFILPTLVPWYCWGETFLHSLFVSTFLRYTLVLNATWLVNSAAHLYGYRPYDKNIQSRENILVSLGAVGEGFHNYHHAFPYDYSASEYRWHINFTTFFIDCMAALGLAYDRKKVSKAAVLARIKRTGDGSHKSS
# In short: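 Microsomal desaturase activity was measured in 100 mM Tris HCl pH 7.3 with 2 mM NADH and [9,10-3H]stearoyl-CoA for 15 min at room temperature. The reaction was stopped on ice with trichloroacetic acid, then passed through activated charcoal, and tritium in the filtrate was counted. Compounds were tested in 2% DMSO final. Percent inhibition = (total−sample)/(total−blank)×100, with the blank set by 10⁻⁴ M of a standard inhibitor.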
# [20] = system: Rattus norvegicus; test: AUC in rat at 10 mg/kg; assay type: ADME, organism-based, Plasma; parameters: dose 10 mg/kg; details: in vivo; in short: as §3
# [21] = system: Mus musculus; test: Toxicity in CD-1 mouse assessed as meibomian gland (atrophy, squamous metaplasia) up to 300 mg/kg, po; assay type: organism-based; parameters: dose 300 mg/kg, route oral; details: in vivo
# [22] = system: Mus musculus; test: Toxicity in CD-1 mouse assessed as inhibition of fatty acid metabolism measured as lesions in eyes and skin at 30 to 300 mg/kg, po for 2 weeks; assay type: organism-based; parameters: dose 30-300 mg/kg, route oral; details: in vivo, 336 h
# [23] = AUC (0 to 24 hrs) in CD-1 mouse at 100 mg/kg, po; assay type: ADME, organism-based; parameters: time < 24 hr, dose 100 mg/kg, route oral; details: plasma; in short: as §1
# [24] = AUC (0 to 24 hrs) in CD-1 mouse at 30 mg/kg, po; assay type: ADME, organism-based; parameters: time < 24 hr, dose 30 mg/kg, route oral; details: plasma; in short: as §1
# [25] = system: Mus musculus; test: Toxicity in CD-1 mouse assessed as minimal Leydig cell hyperplasia of the testes at 300 mg/kg, po; assay type: organism-based, Testis; parameters: dose 300 mg/kg, route oral; details: in vivo
# [26] = system: Mus musculus; test: Toxicity in CD-1 mouse assessed as tubular atrophy of the testes up to 300 mg/kg, po; assay type: organism-based, Testis; parameters: dose 300 mg/kg, route oral; details: in vivo
# [27] = system: Mus musculus; test: Toxicity in CD-1 mouse assessed as decrease in relative peri-renal fat weight at 100 to 300 mg/kg, po relative to control; assay type: organism-based; parameters: dose 100-300 mg/kg, route oral; details: in vivo
# [28] = system: Mus musculus; test: Toxicity in CD-1 mouse assessed as decrease in absolute peri-renal fat weight at 100 to 300 mg/kg, po relative to control; assay type: organism-based; parameters: dose 100-300 mg/kg, route oral; details: in vivo
# [29] = system: Mus musculus; test: Toxicity in CD-1 mouse assessed as relative liver weight at 300 mg/kg, po; assay type: organism-based; parameters: dose 300 mg/kg, route oral; details: in vivo
# [30] = system: Mus musculus; test: Toxicity in CD-1 mouse assessed as absolute liver weight at 300 mg/kg, po; assay type: organism-based; parameters: dose 300 mg/kg, route oral; details: in vivo
# [31] = system: Mus musculus; test: Toxicity in CD-1 mouse assessed as relative liver weight at 100 mg/kg, po; assay type: organism-based; parameters: dose 100 mg/kg, route oral; details: in vivo
# [32] = system: Mus musculus; test: Toxicity in CD-1 mouse assessed as absolute liver weight at 100 mg/kg, po; assay type: organism-based; parameters: dose 100 mg/kg, route oral; details: in vivo
# [33] = system: Mus musculus; test: Toxicity in CD-1 mouse assessed as effect on body weight up to 300 mg/kg, po; assay type: organism-based; parameters: dose 300 mg/kg, route oral; details: in vivo
# [34] = system: Mus musculus; test: Toxicity in CD-1 mouse assessed as effect on food consumption up to 300 mg/kg, po; assay type: organism-based; parameters: dose 300 mg/kg, route oral; details: in vivo
# [35] = Plasma concentration in AKR/J mouse at 3 mg/kg measured after 4 hrs; assay type: ADME, organism-based; parameters: dose 3 mg/kg; in short: as §2
# [36] = Plasma concentration in AKR/J mouse at 10 mg/kg measured after 4 hrs; assay type: ADME, organism-based; parameters: dose 10 mg/kg; in short: as §2
# [37] = Plasma concentration in AKR/J mouse at 1 mg/kg measured after 4 hrs; assay type: ADME, organism-based; parameters: dose 1 mg/kg; in short: as §2
compound,measurement,setting,value
CNC(=O)c1cccc(NC(=O)N2CCC(Oc3ccccc3Cl)CC2)c1,AUC(0-t) at 24 h,[1],216 µM·h
same,Activity,[2],Non-toxic
same,Activity,[3],Toxic
same,Activity,[4],Toxic
same,Activity,[5],Toxic
same,Activity,[6],Toxic
same,Activity,[7],Toxic
same,Activity,[8],Toxic
same,Activity,[9],Toxic
same,Activity,[10],Toxic
same,Activity,[11],Toxic
same,Activity,[12],Non-toxic
same,concentration at 4 h,[13],1780 ng/mL
same,Activity,[14],Non-toxic
same,concentration at 6 h,[15],529 ng/g
same,Kp at 6 h,[16],8
same,Cmax,[17],599 ng/g
same,concentration at 6 h,[18],66 ng/g
same,IC50,[19],< 4 nM
same,AUC,[20],1435 ng·h/g
same,Activity,[21],Toxic
O=C(O)c1cnc(N2CCC3(CC2)CCN(Cc2cccc(C(F)(F)F)c2)c2ccccc2O3)s1,Activity,[22],Toxic
same,AUC(0-t) at 24 h,[23],565 µM·h
same,AUC(0-t) at 24 h,[1],1520 µM·h
same,AUC(0-t) at 24 h,[24],114 µM·h
same,Activity,[25],Toxic
same,Activity,[26],Toxic
same,Activity,[3],Toxic
same,Activity,[4],Toxic
same,Activity,[5],Toxic
same,Activity,[6],Toxic
same,Activity,[27],Toxic
same,Activity,[28],Toxic
same,Activity,[29],33%
same,Activity,[30],29%
same,Activity,[31],20%
same,Activity,[32],19%
same,Activity,[33],Non-toxic
same,Activity,[34],Non-toxic
same,Activity,[12],Non-toxic
same,concentration at 4 h,[13],1740 ng/mL
same,Activity,[14],Non-toxic
same,concentration at 4 h,[35],45 ng/mL
same,concentration at 4 h,[36],135 ng/mL
same,concentration at 4 h,[37],0.64 ng/mL
same,concentration at 6 h,[15],19200 ng/g
same,Kp at 6 h,[16],56
same,Cmax,[17],495 ng/g
same,concentration at 6 h,[18],345 ng/g
same,IC50,[19],8 nM
same,AUC,[20],2308 ng·h/g
same,Activity,[21],Toxic
